Measurements: ChEMBL document CHEMBL1122463, “2,3-dihydro-3-(1-pyrryl)spiro[benzofuran-2,4'-piperidine]s and 2,3-dihydro-3-(1-pyrryl)spiro[benzofuran-2,3'-pyrrolidine]s: novel antihypertensive agents” (1983)

Columns and labels:
Type in all cases: functional, Blood
Rattus norvegicus [1] = organism: Rattus norvegicus; assay: Oral hypotensive activity in spontaneously hypertensive rats by using tail-cuff method measured as change in systolic BP
Summary of the method: (§1)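 Okamoto-Aoki spontaneously hypertensive rats. Compound suspended in distilled water with Tween 80, given po daily, screening dose 50 mg/kg, dose-response at 50, 30, 10 or 3 mg/kg unless stated. Systolic BP by tail-cuff plethysmography on day 1 predose and 2 h, day 3 predose and 2 h, and day 5 predose, 2 and 4 h. Reported as peak decrease on day 3 (or day 5) at 2 h ± SEM. n = 4 in screen, 4–8 per dose.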

Rattus norvegicus [2] = organism: Rattus norvegicus; assay: Oral hypotensive activity in spontaneously hypertensive rats by using tail-cuff method measured as the initial BP
Summary of the method: (§2)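 Okamoto-Aoki strain spontaneously hypertensive rats. Compounds were suspended in distilled water with Tween 80 and given orally every day at 50, 30, 10 or 3 mg/kg. Systolic BP was measured by tail-cuff plethysmography on day 1 (predose and 2 h), day 3 (predose and 2 h) and day 5 (predose, 2 and 4 h). The screen used 4 rats; dose-response used 4–8 rats per dose.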

Rattus norvegicus [3] = assay: (§3) Oral hypotensive activity in spontaneously hypertensive rats by using tail-cuff method measured as change in systolic BP at the dose of 10 mg/kg po.; summary of the method: as §1
Rattus norvegicus [4] = assay: (§4) Oral hypotensive activity in spontaneously hypertensive rats by using tail-cuff method measured as change in systolic BP at the dose of 5 mg/kg po.; summary of the method: as §2
Rattus norvegicus [5] = assay: (§5) Oral hypotensive activity in spontaneously hypertensive rats by using tail-cuff method measured as change in systolic BP at the dose of 25 mg/kg po.
Summary of the method: (§6)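 SHR of the Okamoto-Aoki strain, dosed orally every day with compound suspended in distilled water with Tween 80. Systolic pressure was taken by tail-cuff plethysmography on day 1 (predose, 2 h), day 3 (predose, 2 h) and day 5 (predose, 2 and 4 h). Initial BP is the pretreatment systolic pressure, with 4–8 rats per dose in the dose-response screen.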

Rattus norvegicus [6] = assay: as §4; summary of the method: as §1; remark: listed apart in the source
Rattus norvegicus [7] = assay: as §5; summary of the method: as §1; remark: listed apart in the source
Rattus norvegicus [8] = assay: as §3; summary of the method: as §6; remark: listed apart in the source
Rattus norvegicus [9] = assay: (§7) Oral hypotensive activity in spontaneously hypertensive rats by using tail-cuff method measured as change in systolic BP at the dose of 50 mg/kg po.; summary of the method: as §1
Rattus norvegicus [10] = assay: as §7; summary of the method: as §2; remark: listed apart in the source
Rattus norvegicus [11] = assay: as §4; summary of the method: as §6; remark: listed apart in the source
Rattus norvegicus [12] = organism: Rattus norvegicus; assay: Hypotensive activity in renal hypertensive rats by using tail-cuff method measured as BP on (2/0) day/h postdrug
Summary of the method: (§8)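 Renal hypertension made in male Sprague-Dawley rats (Grollman modification). Under pentobarbital (50 mg/kg ip), the right kidney was removed and silk sutures tied around both poles of the left kidney to constrict it. After 3 weeks, rats with systolic BP >150 mmHg were used. Compound given po daily to 4 rats. Systolic BP by tail-cuff plethysmography at the listed day/hour after dosing.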

Rattus norvegicus [13] = organism: Rattus norvegicus; assay: Hypotensive activity in renal hypertensive rats by using tail-cuff method measured as BP on (3/2)day/h postdrug; summary of the method: as §8
Rattus norvegicus [14] = organism: Rattus norvegicus; assay: Hypotensive activity in renal hypertensive rats by using tail-cuff method measured as initial BP; summary of the method: as §8
Rattus norvegicus [15] = organism: Rattus norvegicus; assay: Hypotensive activity in renal hypertensive rats by using tail-cuff method measured as BP on (1/2) day/h postdrug; summary of the method: as §8
Rattus norvegicus [16] = organism: Rattus norvegicus; assay: Hypotensive activity in renal hypertensive rats by using tail-cuff method measured as BP on (3/0) day/h postdrug; summary of the method: as §8
Rattus norvegicus [17] = organism: Rattus norvegicus; assay: Hypotensive activity in renal hypertensive rats by using tail-cuff method measured as BP on (2/2) day/h postdrug; summary of the method: as §8

Work on `OCCN1CCC2(CC1)Oc1ccccc1C2n1cccc1` (stereo not given) yielded a Delta blood pressure (Rattus norvegicus [1]) of 39 mmHg and a BP (Rattus norvegicus [2]) of 170 mmHg.

`c1ccc(CN2CCC3(C2)Oc2ccccc2C3n2cccc2)cc1` (stereo not given) was tested, and the Delta blood pressure (Rattus norvegicus [3]) was -10 mmHg, the BP (Rattus norvegicus [4]) was 198 mmHg and the BP (Rattus norvegicus [5]) was 185 mmHg. The Delta blood pressure (Rattus norvegicus [6]) was 27 mmHg, the Delta blood pressure (Rattus norvegicus [7]) was 18 mmHg and the BP (Rattus norvegicus [8]) was 171 mmHg. For the same compound, the Delta blood pressure (Rattus norvegicus [9]) was 42 mmHg and the BP (Rattus norvegicus [10]) was 211 mmHg.

For `CCN(CC)CCN1CCC2(CC1)Oc1ccccc1C2n1cccc1` (stereo not given), the Delta blood pressure (Rattus norvegicus [1]) was 38 mmHg and the BP (Rattus norvegicus [2]) was 185 mmHg.

Work on `c1ccc2c(c1)OC1(CCNC1)C2n1cccc1` (stereo not given) yielded a BP (Rattus norvegicus [4]) of 200 mmHg, a BP (Rattus norvegicus [5]) of 181 mmHg and a Delta blood pressure (Rattus norvegicus [5]) of 13 mmHg. For the same compound, the BP (Rattus norvegicus [8]) was 179 mmHg, the Delta blood pressure (Rattus norvegicus [8]) was 36 mmHg and the Delta blood pressure (Rattus norvegicus [11]) was 17 mmHg. The BP (Rattus norvegicus [10]) was 223 mmHg and the Delta blood pressure (Rattus norvegicus [10]) was 58 mmHg.

For `CN1CCC2(C1)Oc1ccccc1C2n1cccc1` (stereo in doubt; 10), the BP (Rattus norvegicus [10]; 50 mg/kg) was 197 mmHg and the Delta blood pressure (Rattus norvegicus [10]; 50 mg/kg) was 38 mmHg.

For `CN1CCC2(C1)Oc1ccccc1C2n1cccc1` (stereo in doubt; 11), the BP (Rattus norvegicus [10]; 50 mg/kg) was 180 mmHg and the Delta blood pressure (Rattus norvegicus [10]; 50 mg/kg) was 14 mmHg.

Work on `C[C@H](CS)C(=O)N1CCC[C@H]1C(=O)O` [CAPTOPRIL] yielded a BP (Rattus norvegicus [12]) of 185 mmHg, a BP (Rattus norvegicus [13]) of 152 mmHg and a BP (Rattus norvegicus [14]) of 192 mmHg. For the same compound, the BP (Rattus norvegicus [15]) was 181 mmHg, the BP (Rattus norvegicus [16]) was 163 mmHg and the BP (Rattus norvegicus [17]) was 169 mmHg.
